Test results reported in ChEMBL document CHEMBL1165905, “Synthesis of methyl-substituted xanthotoxol to clarify prooxidant effect of methyl on radical-induced oxidation of DNA” (Eur J Med Chem, 2010).
Activity calls are given as the source filed them. The rule behind the calls is not given here.

Assays:
[1] = Antioxidant activity against beta-carotene and linoleic acid assessed as inhibition of bleaching of beta-carotene at 13.3 uM measured up to 540 mins by autooxidation assay; format: functional
Outline: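 β-Carotene–linoleic acid emulsion with compound at 13.3 μM. Bleaching of β-carotene by peroxyl radicals from linoleic acid autoxidation was followed as absorbance at 460 nm and plotted against time.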

[2] = tested on: Radical scavenging activity; experiment: Antioxidant activity assessed as DPPH radical scavenging activity measured up to 300 mins; format: functional
Outline: (§1)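 Radical was dissolved in ethanol to about 1.00 absorbance: DPPH read at 517 nm, galvinoxyl at 428 nm. Compound in ethanol was added at 200 μM final and absorbance decay recorded. Percent scavenged = (1 − Abs_detect/Abs_ref) × 100, plotted against incubation time.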

[3] = Antioxidant activity assessed as galvinoxyl radical scavenging activity measured up to 210 mins; format: functional; outline: as §1
[4] = Antioxidant activity assessed as protection against Cu(2+)/[…]-induced DNA damage up to 180 mins by TBARS assay; format: functional
Outline: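 DNA (2.0 mg/mL), CuSO4 (5.0 mM) and GSH (3.0 mM) in phosphate buffer (6.1 mM Na2HPO4, 3.9 mM NaH2PO4). Compound added from DMSO at 0.2 mM final. Incubated at 37 °C, with three tubes removed every 30 min and stopped with EDTA (30.0 mM final). TBARS read in the n-butanol layer at 535 nm. Oxidative percentage = (A_x/A_0) × 100 at 150 min relative to control.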

[5] = Antioxidant activity assessed as protection against […]-induced oxidation of DNA […]; format: functional
[6] = Antioxidant activity assessed as protection against […]-induced oxidation of DNA at 80 uM up to 675 mins

| SMILES | Activity [1] | IC50 [2] [µM] | IC50 [3] [µM] | Activity [4] | Activity [5] | Activity [6] |
| --- | --- | --- | --- | --- | --- | --- |
| Cc1coc2c(O)c3oc(=O)cc(C)c3cc12 | Active | 119 | 170 | Active | Active | Active |
| Cc1cc(=O)oc2c(O)c3occc3cc12 | Active | 81.5 | 173 | Active | Active | Active |
| O=c1ccc2cc3ccoc3c(O)c2o1 [XANTHOTOXOL] | Active | 69.6 | 188 | Active | Active | Active |
